Screening results (PubChem)
TNAP inh noacc = human TNAP enzyme inhibitors, primary screen, biochemical, luminescent, no phosphate acceptor, uHTS. AID 1012, 2008. inhibition, % at 20 µM. Alkaline phosphatase, tissue-nonspecific isozyme (Homo sapiens), P05186. purified TNAP, CDP-star luminescence, 30 min. 200,000 tested, 0.26% active;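 active = tissue-nonspecific alkaline phosphatase inhibition above about 50% at 20 µM in the single-dose screen, limit read from the data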
Target sequence (P05186 whole entry, looked up): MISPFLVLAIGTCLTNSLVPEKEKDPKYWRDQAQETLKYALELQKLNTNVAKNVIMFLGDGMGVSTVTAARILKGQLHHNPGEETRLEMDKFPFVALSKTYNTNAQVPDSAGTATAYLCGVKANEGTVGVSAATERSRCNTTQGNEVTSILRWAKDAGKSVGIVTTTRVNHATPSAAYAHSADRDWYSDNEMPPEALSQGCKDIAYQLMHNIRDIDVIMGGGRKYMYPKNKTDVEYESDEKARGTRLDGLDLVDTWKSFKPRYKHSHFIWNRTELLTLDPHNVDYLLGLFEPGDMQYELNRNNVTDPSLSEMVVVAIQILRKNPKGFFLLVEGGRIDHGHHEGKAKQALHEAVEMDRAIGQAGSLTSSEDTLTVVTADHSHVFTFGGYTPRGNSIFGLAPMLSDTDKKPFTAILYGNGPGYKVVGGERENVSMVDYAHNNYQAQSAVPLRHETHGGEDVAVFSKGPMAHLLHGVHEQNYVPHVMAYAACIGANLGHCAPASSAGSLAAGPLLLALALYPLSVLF
RAM network inh = inhibitors of the yeast RAM network, primary screen, dse1pr::URA3 reporter, 5-FOA selection; 190,000 tested, 1.8% active; AID 868, 2007; inhibition, % at 50 µM; S. cerevisiae dse1pr::URA3 reporter, 5-FOA growth OD615, 2 d; analog-sensitive cbk1-as2 kinase mutant strain;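 active = inhibition above a set limit, 3 SD over mean compound inhibition, cut at about 8.4% in these data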;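 note: inhibition rescues growth on 5-FOA so higher OD means more RAM inhibition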
TNAP inh hiacc = human TNAP enzyme inhibitors, primary screen, biochemical, luminescent, high phosphate acceptor level, uHTS | Alkaline phosphatase, tissue-nonspecific isozyme (Homo sapiens), P05186 | purified TNAP, CDP-star luminescence, 1 M DEA | inhibition, % at 20 µM | 200,000 tested, 0.03% active | AID 1135, 2008;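 active = over 50% inhibition of tissue-nonspecific alkaline phosphatase at 20 µM in the single-dose screen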
Yeast lifespan up = compounds extending yeast replicative lifespan, primary screen, S. cerevisiae, OD615; inhibition of the nicotinamide effect, % at 10 µM; S. cerevisiae growth with nicotinamide; deaD strain in restrictive glucose medium; 130,000 tested, 0.68% active;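 active = inhibition above a set limit, placed 3 SD over the median of all compounds, cut at about 26% in these data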
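Assay system: DeaD-strain S. cerevisiae. Medium: CSMM-D glucose medium, restrictive. Reagent: nicotinamide, 1.5 mM, co-present with compound. Compound: 10 µM single point, 0.25% DMSO. Schedule: culture preincubation 4 h, compound exposure 48 h, both 30 °C. Detection: absorbance at 615 nm.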
BB579 growth dn = growth inhibitors of yeast BB579 in restrictive medium, primary screen, yeast lifespan-shortening project, S. cerevisiae; OD615, 48 h; inhibition, % at 10 µM; 140,000 tested, 0.51% active; AID 804, 2007;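 active = inhibition above a set limit, 3 SD over the mean compound inhibition, cut at about 44% in these data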
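Assay system – yeast BB579 (DeaD) · Dosing – single compound dose of 10 µM, 0.25% DMSO final · Detection – OD615 turbidity measurement · Buffer or medium – CSMM-D restrictive synthetic medium containing dextrose (glucose) · Benchmarks – positive control amphotericin B 10 µg/mL · Incubation – 48 h exposure, 30 °C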
TNAP act hiacc = TNAP activators at high phosphate acceptor level, primary screen, biochemical, luminescence, uHTS | Alkaline phosphatase, tissue-nonspecific isozyme (Homo sapiens), P05186 | purified TNAP, CDP-star luminescence, 1 M DEA, 30 min; active compounds read high; 0 = EDTA background, 1 = DMSO-only activity | activation factor at 20 µM | 200,000 tested, under 10 active;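 active = activation factor at least 2 at 20 µM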
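Dosing: 20 µM single point. System: human TNAP. Amount: TNAP 1/800 final. Incubation: 30 min, room temperature. Read-out: TNAP activation factor scaled between EDTA and DMSO control wells. Signal: luminescence from CDP-star hydrolysis. Medium: 1 M DEA, pH 9.8, Mg2+, Zn2+. Control set: EDTA negative control, DMSO positive control.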
Of the large screens only hits and unclear results are named; the others gave an inactive call. Only some compounds are listed: those with a hit (about 2.8% of all), similar ones and a draw of the others.

O=C(Nc1cccc(S(=O)(=O)N2CCOCC2)c1)c1c2c(nc3ccccc13)CCC2	none
COc1ccccc1-c1nc(SCC(=O)NCC2CCCO2)c2c(=O)n(C)c(=O)n(C)c2n1 (stereo unspecified)	none (no result: Yeast lifespan up, BB579 growth dn)
Cc1c(C(=O)COC(C)(C)C)[nH]c2ccccc12	none
Cc1ccc(C(=O)c2cc([N+](=O)[O-])ccc2N2CCCCC2)cc1C	RAM network inh 10.0
CCN(CC)N=Nc1[nH]nc2nc(C)cc(C)c12	BB579 growth dn 78
CC12CN3CC(C)(CN(C1)C3c1cc(Br)ccc1O)C2=O (stereo unspecified)	none
CCC1C(C#N)=C(N)OC2=C1C(=O)CC(C)(C)C2 (stereo unspecified)	none (no result: Yeast lifespan up)
COC(=O)c1c(NC(=O)CCC(=O)O)sc2c1CCCCC2	none
COc1ccc(-c2noc(CSc3nnc(Cc4ccccc4)n3-c3ccc(Cl)cc3)n2)cc1	RAM network inh 10
Cc1ccc(S(=O)(=O)NCCC(=O)NCc2ccco2)cc1	none
COc1cccc(NC(=O)Nc2ccncc2)c1	none (no result: Yeast lifespan up, BB579 growth dn)
O=C(/C=C/c1ccccc1)c1ccccc1	none
CCN1C(=O)/C(=C\c2nc3ccccc3c(=O)n2-c2ccccc2)c2ccccc21	RAM network inh 9.6
O=C(CSc1ccc2nnc(CCNC(=O)c3ccccc3)n2n1)Nc1ccccc1F	none (no result: Yeast lifespan up, BB579 growth dn)
O=C1CN(c2ccc(Cl)cc2)C(=O)CN1NC(=S)Nc1ccc(Cl)cc1	none
O=C1SC(SCc2ccccc2)=N/C1=C\c1ccco1	RAM network inh 8.8
COC(=O)[C@@]1(Cc2ccc(F)cc2)[C@H]2c3cc(C(=O)N(C)C)n(Cc4ccc(OC)c(OC)c4)c3C[C@H]2CN1C(=O)c1ccccc1	none
CC(/C=C/C(=O)c1ccc(C)cc1)=C\c1ccccc1	none
O=C(O)c1ccc(N2C(=O)C3C4c5ccccc5C(Br)(c5ccccc54)C3C2=O)cc1 (stereo unspecified)	none (no result: Yeast lifespan up, BB579 growth dn)
COc1cc(C(c2c(C)[nH][nH]c2=O)c2c(C)[nH][nH]c2=O)cc(OC)c1OC	none (no result: Yeast lifespan up, BB579 growth dn)
COc1cc(C(c2c(C)[nH][nH]c2=O)c2c(C)[nH][nH]c2=O)ccc1OS(=O)(=O)c1ccccc1	TNAP inh hiacc 71.8
CSc1nc(-c2ccccc2F)c(C#N)c(=O)n1C	RAM network inh 8.6 (no result: Yeast lifespan up, BB579 growth dn)
CCn1cc(CNC(=O)c2c(-c3c(Cl)cccc3Cl)noc2C)c(C)n1	none
O=C(Nc1ccc2ccccc2c1)c1onc2c1CCCC2	none
CCOC(=O)C1=C(Cc2ccc(C)cc2)C(=O)c2ccccc2C1=O	RAM network inh 9.6
CCOC(=O)CSCC(=O)Nc1ccc(S(=O)(=O)N2CCCCC2)cc1	none
CCO[C@@H]1OC(C(=O)O)=C[C@H](C2CC2)[C@H]1CCCO	none (no result: Yeast lifespan up, BB579 growth dn)
c1ccc(CN2CCN(CCCNc3ccc4nnc(-c5ccccc5)n4n3)CC2)cc1	none
Cc1ccc(C)c(-c2csc(N/N=C/c3ccco3)n2)c1	none (no result: Yeast lifespan up, BB579 growth dn)
COc1ccc(/C=C2/C(=O)ON=C2c2ccccc2)cc1OC	Yeast lifespan up 27, BB579 growth dn 61
Cc1cc2ncn(/N=C/c3ccc(-c4ccccc4)o3)c2cc1C	RAM network inh 9.5
CC(C)NS(=O)(=O)c1cc(C(=O)O)ccc1Cl	Yeast lifespan up 26.5
Cc1ccc(N2C(SCC(=O)O)=NC(=Nc3cccc(C)c3)C23CCCC3)cc1	none (no result: Yeast lifespan up, BB579 growth dn)
COc1cccc(OCCn2cccc2/C=C2/C(=N)N3OC(C)=CC3=NC2=O)c1	RAM network inh 11 (no result: Yeast lifespan up, BB579 growth dn)
CC(C1CC1)N(Cc1ccccc1)C(=S)Nc1ccccc1Cl (stereo unspecified)	RAM network inh 8.6 (no result: Yeast lifespan up, BB579 growth dn)
Fc1ccccc1N1CCN(CCCNc2ccc3nncn3n2)CC1	Yeast lifespan up 27
